Cneo AK release = Cryptococcus neoformans cell lysis inducers, primary screen, AK release luminescence, single concentration; lysis activity, % at 15 µM; AID 651654, 2012; C. neoformans lysis, adenylate kinase release luminescence, 4 h; normalised: neutral wells 0, clomiphene wells 100; 360,000 tested, 0.2% active;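 active = mean lysis activity across replicates of at least 80%, whatever share of replicates individually reach that level; inactive = mean lysis activity below 80%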
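Material: C. neoformans cells | Amount: Yeast cell density of 5 × 10^6 cells/mL | Medium: Fresh YPD growth medium | Dosing: Single dose | Times: Static 4 h at 37 °C with compound, 1 h detection | Detection: AK luminescence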
rRNA inh HTS = reduced GFP signal of wild-type E. coli, primary screen, bacterial rRNA inhibitor project, GFP/RFP fluorescence, OD600, single point | E. coli WT GFP vs humanized-ribosome RFP mutants, 24 h; stronger effect = lower value; DMSO median 0, no signal -100 | GFP signal change (wild-type ribosome), % (no concentration beside the values) | 350,000 tested, 1.6% active | AID 720706, 2013;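 active = significant combined selectivity score with lowered wild-type GFP, culture density cut under 30%, mutant RFP and density less affected; inactive = any of these conditions unmet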
Yeast superoxide = reduction of superoxide in aged yeast, primary screen, HTS. S. cerevisiae aged cells, superoxide DHE fluorescence; stronger effect = lower value. superoxide response (% of plate mean), % at 10 µM. 330,000 tested, 0.18% active. AID 2690, 2010;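 active = superoxide response under a set limit, about three screen SD below normal, cut at about 65% in these data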;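 also: yeast aged for seven days with compound at 30 °C before DHE staining; 100% = average MFI of all compound-treated wells on the plate with controls excluded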
PglD DTNB = C. jejuni PglD acetyltransferase inhibitors, primary screen, biochemical, DTNB colorimetric, single point. purified PglD enzyme, DTNB colorimetric CoA detection. inhibition, % at 12.5 µM. 360,000 tested, 0.098% active; in the data active = inhibition above about 16%, passing the limit was not always enough; inconclusive = no clear call, values can overlap the other calls
SUMO Mot1 rescue = yeast Mot1-301 growth rescue at high temperature, primary screen, SUMOylation pathway inhibitor project, S. cerevisiae, ATP luminescence, 38.5C; S. cerevisiae Mot1-301 growth rescue; percent above DMSO median, 100 means doubled; growth rescue, % at 18.8 µM; 320,000 tested, 1% active; AID 2716, 2010;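 active = every valid replicate shows activation above 250% relative to neutral control wells; inactive = the rest, any valid replicate at or below 250%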;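 also: OY570 slx delta 5 strain wells were the positive control but not used for scaling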
AID977621 = growth inhibition of wild-type GFP E. coli, dose response, H69 mutant RFP, cherry-pick. shares compounds with rRNA inh HTS. E. coli wild-type GFP strain growth, fluorescence, 24 h. activity change, negative = inhibition at 50 µM. 1,900 tested, under 10 active. AID 977621, 2014;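 active = Wild-type ribosome reporter drop at least double the humanized mutant ribosome reporter drop, growth loss under a set limit; inconclusive = no clear call, values can overlap the other calls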;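 also: wild-type GFP and H69 mutant RFP strains grown together 50/50 in each well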
AID977628 = E. coli growth inhibition, wild-type GFP versus h24 humanized RFP strain, dose response, h24 mutant RFP vs wild-type GFP, cherry-pick. shares compounds with rRNA inh HTS. E. coli WT GFP strain growth, fluorescence, 24 h. activity change, negative = inhibition at 50 µM. 1,900 tested, under 10 active;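 active = compound lowering the normal-ribosome reporter at least twice as much as the humanized-ribosome reporter, growth loss under a set limit; inconclusive = no clear call, values can overlap the other calls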;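 also: wild-type GFP and h24 humanized RFP strains co-cultured 1 to 1 per well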
* = called active by the depositor; ? = inconclusive; / = no result given. Most compounds without a hit are left out; they make up all but 2.2% or so of the library.

SMILES | Cneo AK release | rRNA inh HTS | Yeast superoxide | PglD DTNB | SUMO Mot1 rescue | AID977621 | AID977628
Cc1ccc(S(=O)(=O)N2CCOCC2)cc1NC(=O)COC(=O)c1cccnc1Cl | / | 4 | 93 | / | -7 | / | /
CC(C)NC(=O)c1cc2c(C(F)(F)F)nn(C)c2s1 | 5 | / | 82 | 1 | 32 | / | /
O=C(CC1SC(=O)N(Cc2ccccc2Cl)C1=O)Nc1nccs1 (stereo not given) | -2 | -22* | 90 | 7 | -16 | -5.8 | -9.6
C[C@@H]1CN([C@H](C)CO)C(=O)CCCn2nncc2CO[C@@H]1CN(C)C(=O)Nc1ccc(C(F)(F)F)cc1 | 0 | -18* | / | 5 | / | -15 | ?
COc1ccc(C(=O)OCn2nnc3ccccc3c2=O)cc1OC | -1 | / | 117 | 6 | 12 | / | /
COc1ccc2c(c1)-c1nc(N)sc1CC2 | / | -22* | 133 | / | -1 | -0.82 | 2
COc1ccc(CN(C)C(=O)c2cc(-c3ccc(OC)c(OC)c3)nc3ccccc23)c(OC)c1 | -1 | -23* | 84 | 2 | -15 | -3.3 | -3.5
CN1CCN(c2nc(N3CCN(c4ccccc4)CC3)ncc2F)CC1 | / | / | 103 | / | -1 | / | /
Cc1ccn2cc(-c3cccc(NC(=O)c4cccs4)c3)nc2c1 | / | -36* | 109 | / | -11 | -5.4 | -13
Cc1ccccc1-c1ccc(C2[C@@H]3CN(Cc4ccc5c(c4)OCO5)C[C@H]2N3)cc1 (stereo not given in full) | / | -57 | / | / | / | / | /
CO[C@@H]1CN(C)C(=O)c2ccc(NC(=O)Nc3ccccc3)cc2OC[C@H](C)N(C(C)=O)C[C@@H]1C | 4 | -3 | / | -3 | / | / | /
COc1ccc(C(NC(=O)CC(C)C)c2c(O)ccc3ccccc23)cc1 (stereo not given) | 1 | -13 | 96 | 2 | 4 | / | /
COc1ccc(OC)c(NC(=O)COc2ccc(S(=O)(=O)NC(C)C)cc2)c1 | 1 | -23* | 107 | -2 | 12 | -11 | -12
CCOc1cccc(/C=N/N2C(C)CCCC2C)c1O (stereo not given) | -3 | 13 | 93 | 0 | 10 | / | /
O=C(C[n+]1cc(-c2ccc(F)cc2)n2c1CCC2)c1cccs1 | -4 | -16* | 99 | 0 | 6 | 0.92 | 2.6
CC1=CC2=NC(=O)/C(=C\c3cc(C)n(-c4cccc(Cl)c4)c3C)C(=N)N2O1 | 3 | 1 | 92 | 0 | 11 | / | /
Fc1ccc(CN2CCN(C(c3ccccc3)c3ccccc3)CC2)cc1 | 1 | -43 | 98 | 0 | 146 | / | /
COc1ccc(-c2cc(C(=O)N(C)CCc3ccc(OC)c(OC)c3)c3ccccc3n2)cc1 | -1 | -25* | 103 | -4 | -2 | ? | /
Cc1ccc(NC(=O)COC(=O)CCNS(=O)(=O)c2c(Cl)cccc2Cl)cc1 | 0 | -14* | 93 | -2 | 3 | 3.4 | -8.1
C[C@@H]1CN([C@@H](C)CO)C(=O)c2cc(NC(=O)Nc3cccc4ccccc34)ccc2O[C@@H](C)CCCCO[C@H]1CN(C)C(=O)CCCN(C)C | 3 | 1 | / | 1 | / | / | ?
O=C(NCc1nc2ncc(Br)cc2[nH]1)c1ccccc1 | 0 | / | 103 | -1 | 0 | / | /
CSc1ccccc1NC(=O)CN(c1cccc(C)c1)S(C)(=O)=O | / | -20* | 98 | / | -6 | -13 | /
O=C(COc1cccc2c1CCN(Cc1ccc(Br)cc1)C2=O)N1CCOCC1 | / | -28* | 101 | / | 0 | 7.3 | -5.1
FC(F)(F)c1ccc(Cl)c(-n2c(Cc3cccs3)n[nH]c2=S)c1 | 3 | -33* | 102 | 3 | -19 | -18 | /
C[C@@H]1CN([C@@H](C)CO)C(=O)c2cc(-c3ccc(C#N)cc3)cnc2O[C@H]1CN(C)C(=O)CC1CC1 | 1 | 0 | / | 0 | / | / | /
SMILES | Cneo AK release | rRNA inh HTS | Yeast superoxide | PglD DTNB | SUMO Mot1 rescue | AID977621 | AID977628
Cc1ccccc1S(=O)(=O)c1cc2ccccc2nc1N | 0 | -30* | 107 | 4 | / | 1 | /
CC(C)CC#Cc1ccc([C@@H]2[C@@H](CO)N3C(=O)CN(C(=O)Cc4ccccc4)C[C@@H]23)cc1 | / | -38* | / | / | / | 1.1 | ?
COc1ccc(CNc2ccc(Cl)cc2)cc1Cn1ccnc1 | -3 | -40 | 91 | 4 | -1 | / | /
C[C@@H]1CN([C@H](C)CO)C(=O)c2cccc(NS(=O)(=O)c3ccc(F)cc3)c2O[C@H]1CN(C)C(=O)NC1CCCCC1 | -1 | -3 | / | -2 | / | / | /
COCc1cc(C)nc(SCC[N+](C)(C)CC(=O)c2ccc(Br)cc2)c1C#N | / | -30* | 110 | / | -6 | / | -16
FC(F)(F)CN1C[C@@H]2C(c3ccccc3)[C@H](C1)N2CC(F)(F)F (stereo not given in full) | / | 2 | / | / | / | / | /
CCC(=O)Nc1ccc2c(c1)OC[C@H](C)N(CCc1ccccc1)C[C@@H](C)[C@@H](OC)CN(C)C2=O | -4 | -3 | / | 0 | / | / | /
CCc1nc2ccccc2c(C(=O)OCC(=O)NC2CC2)c1C | 0 | 8 | 102 | 2 | -1 | / | /
Cc1cc(C)n(CCCC(=O)O)n1 | -1 | 14 | 92 | 2 | -4 | / | /
COc1ccc(S(=O)(=O)N(C)C[C@H]2Oc3ccc(NC(=O)Cc4cn(C)c5ccccc45)cc3C(=O)N([C@H](C)CO)C[C@H]2C)cc1 | -8 | -1 | / | -1 | / | / | /
COc1ccc(NC(=O)Nc2cccc3c2O[C@H](CN(C)CC2CC2)[C@@H](C)CN([C@@H](C)CO)C3=O)cc1 | 60 | 4 | / | 1 | / | / | /
CC(C)(C)c1ccc(S(=O)(=O)NCc2ccc(C(=O)NCc3ccccn3)cc2)cc1 | / | -26* | 101 | / | 13 | -5 | -17
Cc1ccc(NC(=O)C2CCN(S(C)(=O)=O)CC2)cc1C | -2 | / | 111 | 1 | -10 | / | /
CC(C)OCCCNC(=O)c1ccc(CS(=O)(=O)c2cccc(C(F)(F)F)c2)o1 | -1 | -19* | 92 | -9 | 4 | -13 | ?
CCN(Cc1ccccc1)C(=O)COC(=O)c1cc(Cl)nc(Cl)c1 | / | -35* | 102 | / | -3 | -18 | -4.4
CN1C[C@H]2[C@@H](c3ccccc31)[C@H](CO)N2Cc1ccccc1F | -5 | -1 | / | 6 | / | / | /
O=C(Cc1ccccc1Cl)Nc1nc2ccccc2[nH]1 | 21 | -20* | 92 | 1 | 3 | -8.9 | ?

Screening results from PubChem.
